Non-standard residues stand in square brackets, D forms with d. Residues, ends and D or L forms follow the SMILES beside them. Lys(Me2) = CN(C)CCCC[C@H](N)C(=O)O; hArg = N=C(N)NCCCC[C@H](N)C(=O)O; hLys = NCCCCC[C@H](N)C(=O)O; Nlys = NCCCCNCC(=O)O
How the values were obtained:
CD40 mRNA [1] = assay: […] CD40 expression in BCL1 cells treated with 1 uM peptide nucleic acid (PNA)conjugate; n=3; type: functional, cell-based; details: Mus musculus
Outline: (§1)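 Mouse BCL1 cells in DMEM with 10% FBS, given conjugate at 1, 3 or 10 μM by free uptake (no transfection agent) for 3 days. Cells trypsinised and stained 1 h with FITC anti-CD40 (HM40-3) or isotype control, then surface CD40 read by flow cytometry. Results are % untreated control, mean ± SD, n = 3.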

CD40 mRNA [2] = assay: […] CD40 expression in BCL1 cells treated with 3 uM peptide nucleic acid (PNA)conjugate; n=3; type: functional, cell-based; details: Mus musculus; outline: as §1
[3] = Half-life of the conjugate when treated with 25% murine serum for enzymatic stability; type: ADME; details: mouse
Outline: (§2)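 Conjugates at 20 μM in 10% FBS RPMI 1640 medium or 25% mouse serum (Hepes-stabilised, diluted in PBS, pH 7.1–7.4), incubated at 37 °C. Sampled to 168 h (FBS) or 48 h (serum); proteins precipitated with 10% DCA, PNA 6mer internal standard added. Analysed by C3 RP-HPLC at 60 °C; t1/2 from normalised full-length peak area versus time.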

[4] = Half-life of the conjugate when treated with 10% foetal bovine serum for enzymatic stability; type: ADME, Bos taurus; details: cattle; outline: as §2
BCL1 [5] = assay: Inhibitory concentration against BCL1 cell proliferation in WST-1 assay; Range 10-20; type: functional, Mus musculus
Outline: (§3)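 BCL1 cells, 2000 per well, grown in DMEM with 10% FBS at 37 °C and 5% CO2. Exposed to conjugate for 3 days, then viable cells read by WST-1 absorbance at 450 nm. Value is the concentration at which absorbance fell below 50% of untreated control; triplicates.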

CD40 mRNA [6] = assay: […] CD40 expression in BCL1 cells treated with 10 uM peptide nucleic acid (PNA)conjugate; n=3; type: functional, cell-based; details: Mus musculus; outline: as §1
BCL1 [7] = assay: Inhibitory concentration against BCL1 cell proliferation in WST-1 assay; type: functional, Mus musculus; outline: as §3
[8] = Half-life of the conjugate when treated with 25% murine serum for enzymatic stability; No data available; type: ADME; details: mouse; outline: as §2

SMILES | UTC (CD40 mRNA [1]) [%] | UTC (CD40 mRNA [2]) [%] | half-life [3] [h] | half-life [4] [h] | IC50 (BCL1 [5]) [µM] | UTC (CD40 mRNA [6]) [%] | IC50 for cell proliferation (BCL1 [7]) [µM] | T1/2 [8]
NCCCC[C@@H](C=O)NC(=O)[C@H](CCCCN)NC(=O)[C@H](CCCCN)NOC(=O)[C@H](CCCN)NC(=O)[C@H](CCCCN)NC(=O)[C@H](CCCCN)NOC(=O)[C@H](CCCN)NC(=O)[C@H](CCCCN)NC(=O)[C@@H](N)CCCCN | 94 | 65 | 18 | > 168 | 20 | 34 | – | –
N=C(N)NCCCC[C@H](NC(=O)[C@H](CCCCNC(=N)N)NC(=O)[C@H](CCCCNC(=N)N)NC(=O)[C@H](CCCCNC(=N)N)NC(=O)[C@H](CCCCNC(=N)N)NC(=O)[C@H](CCCCNC(=N)N)NC(=O)[C@H](CCCCNC(=N)N)NC(=O)[C@@H](N)CCCCNC(=N)N)C(=O)N[C@H](C=O)CCCCN | 91 | 45 | 15 | > 168 | – | 20 | 5 | –
NCCCC[C@@H](C=O)NOC(=O)C(CCCN)NC(=O)[C@H](CCCCN)NOC(=O)C(CCCN)NC(=O)[C@H](CCCCN)NOC(=O)C(CCCN)NC(=O)[C@H](CCCCN)NOC(=O)C(CCCN)NC(=O)[C@@H](N)CCCCN (stereo not given in full) | 94 | 61 | – | > 168 | – | 42 | 5 | No data available
NCCCC[C@@H](C=O)NC(=O)[C@H](CCCCN)NC(=O)[C@@H](CCCCN)NC(=O)[C@H](CCCCN)NC(=O)[C@H](CCCCN)NC(=O)[C@@H](CCCCN)NC(=O)[C@H](CCCCN)NC(=O)[C@@H](N)CCCCN | 102 | 87 | > 48 | > 168 | 20 | 62 | – | –
NCCCC[C@@H](C=O)NOC(=O)[C@H](CCCN)NOC(=O)[C@H](CCCN)NC(=O)[C@H](CCCCN)NC(=O)[C@H](CCCCN)NC(=O)[C@H](CCCCN)NC(=O)[C@H](CCCCN)NOC(=O)[C@H](CCCN)NOC(=O)[C@@H](N)CCCN | – | – | – | > 168 | – | – | – | No data available
NCCCC[C@@H](C=O)NOC(=O)C(CCCN)NOC(=O)C(CCCN)NC(=O)[C@H](CCCCN)NC(=O)[C@H](CCCCN)NC(=O)[C@H](CCCCN)NC(=O)[C@H](CCCCN)NOC(=O)C(CCCN)NOC(=O)C(N)CCCN (stereo not given in full) | 97 | 69 | – | – | – | 52 | 5 | –
NCCCC[C@H](NC(=O)CN(CCCCN)C(=O)CN(CCCCN)C(=O)CN(CCCCN)C(=O)CN(CCCCN)C(=O)CN(CCCCN)C(=O)CN(CCCCN)C(=O)CN(CCCCN)C(=O)CN(CCCCN)C(=O)CN)C(=O)O (H-G[Nlys][Nlys][Nlys][Nlys][Nlys][Nlys][Nlys][Nlys]K-OH) | 92 | 80 | > 48 | > 168 | 20 | 56 | – | –
NCCCC[C@@H](C=O)NC(=O)[C@H](Cc1c[nH]cn1)NC(=O)[C@H](Cc1c[nH]cn1)NC(=O)[C@H](Cc1c[nH]cn1)NC(=O)[C@H](Cc1c[nH]cn1)NC(=O)[C@H](Cc1c[nH]cn1)NC(=O)[C@H](Cc1c[nH]cn1)NC(=O)[C@H](Cc1c[nH]cn1)NC(=O)[C@@H](N)Cc1c[nH]cn1 (H-HHHHHHHHK-aldehyde) | 81 | 74 | 44 | > 168 | – | 64 | >20 | –
NCCCC[C@@H](C=O)NC(=O)[C@H](Cc1c[nH]cn1)NC(=O)[C@H](CCCCN)NC(=O)[C@H](Cc1c[nH]cn1)NC(=O)[C@H](CCCCN)NC(=O)[C@H](Cc1c[nH]cn1)NC(=O)[C@H](CCCCN)NC(=O)[C@H](Cc1c[nH]cn1)NC(=O)[C@@H](N)CCCCN (H-KHKHKHKHK-aldehyde) | 88 | 87 | 6 | > 168 | – | 73 | >20 | –
NCCCC[C@@H](C=O)NC(=O)[C@H](CCCCN)NC(=O)[C@H](CCCCN)NC(=O)[C@H](Cc1c[nH]cn1)NC(=O)[C@H](CCCCN)NC(=O)[C@H](CCCCN)NC(=O)[C@H](Cc1c[nH]cn1)NC(=O)[C@H](CCCCN)NC(=O)[C@@H](N)CCCCN (H-KKHKKHKKK-aldehyde) | 86 | 73 | 6 | > 168 | 20 | 52 | – | –
CN(C)CCCC[C@H](NC(=O)[C@H](CCCCN)NC(=O)[C@H](CCCCN)NC(=O)[C@H](CCCCN(C)C)NC(=O)[C@H](CCCCN)NC(=O)[C@@H](N)CCCCN)C(=O)N[C@@H](CCCCN)C(=O)N[C@@H](CCCCN)C(=O)N[C@H](C=O)CCCCN (H-KK[Lys(Me2)]KK[Lys(Me2)]KKK-aldehyde) | 96 | 78 | 22 | > 168 | – | 41 | 5 | –
NCCCC[C@H](NC(=O)[C@H](CCCCN)NC(=O)[C@H](CCCCN)NC(=O)CN(CCCCN)C(=O)[C@H](CCCCN)NC(=O)[C@H](CCCCN)NC(=O)CN(CCCCN)C(=O)[C@H](CCCCN)NC(=O)[C@@H](N)CCCCN)C(=O)O (H-KK[Nlys]KK[Nlys]KKK-OH) | 104 | 88 | 29 | > 168 | 20 | 60 | – | –
NCCCC[C@@H](C=O)NC(=O)[C@H](CCCCN)NC(=O)[C@H](CCCCN)NC(=O)[C@H](CCCCN=C(N)N)NC(=O)[C@H](CCCCN)NC(=O)[C@H](CCCCN)NC(=O)[C@H](CCCCN=C(N)N)NC(=O)[C@H](CCCCN)NC(=O)[C@@H](N)CCCCN (H-KK[hArg]KK[hArg]KKK-aldehyde) | 92 | 75 | – | > 168 | – | 36 | 10 | No data available
NCCCCC[C@H](NC(=O)[C@H](CCCCN)NC(=O)[C@H](CCCCN)NC(=O)[C@H](CCCCCN)NC(=O)[C@H](CCCCN)NC(=O)[C@@H](N)CCCCN)C(=O)N[C@@H](CCCCN)C(=O)N[C@@H](CCCCN)C(=O)N[C@H](C=O)CCCCN (H-KK[hLys]KK[hLys]KKK-aldehyde) | 76 | 61 | 10 | > 168 | – | 31 | >20 | –
CN(C)CCCC[C@H](NC(=O)[C@H](CCCCN(C)C)NC(=O)[C@H](CCCCN(C)C)NC(=O)[C@H](CCCCN(C)C)NC(=O)[C@H](CCCCN(C)C)NC(=O)[C@H](CCCCN(C)C)NC(=O)[C@H](CCCCN(C)C)NC(=O)[C@@H](N)CCCCN(C)C)C(=O)N[C@H](C=O)CCCCN (H-[Lys(Me2)][Lys(Me2)][Lys(Me2)][Lys(Me2)][Lys(Me2)][Lys(Me2)][Lys(Me2)][Lys(Me2)]K-aldehyde) | 94 | 89 | > 48 | > 168 | – | 71 | 10 | –
NCCCCC[C@H](NC(=O)[C@H](CCCCCN)NC(=O)[C@H](CCCCN)NC(=O)[C@H](CCCCN)NC(=O)[C@H](CCCCN)NC(=O)[C@H](CCCCN)NC(=O)[C@H](CCCCCN)NC(=O)[C@@H](N)CCCCCN)C(=O)N[C@H](C=O)CCCCN (H-[hLys][hLys]KKKK[hLys][hLys]K-aldehyde) | 86 | 66 | – | 120 | – | 34 | >20 | –
NCCCCC[C@H](NC(=O)[C@H](CCCCCN)NC(=O)[C@H](CCCCCN)NC(=O)[C@H](CCCCCN)NC(=O)[C@H](CCCCCN)NC(=O)[C@H](CCCCCN)NC(=O)[C@H](CCCCCN)NC(=O)[C@@H](N)CCCCCN)C(=O)N[C@H](C=O)CCCCN (H-[hLys][hLys][hLys][hLys][hLys][hLys][hLys][hLys]K-aldehyde) | 87 | 65 | 17 | > 168 | – | 31 | 10 | –

Reference: ChEMBL document CHEMBL1141128, “Structure-activity relationship study on a simple cationic peptide motif for cellular delivery of antisense peptide nucleic acid” (J Med Chem, 2005)
